# An excerpt weighted towards active compounds, which were near 1.8% of everything screened.
# Fh CTSL1 inh = counter-screen for PFM18AAP inhibitors: inhibitors of F. hepatica cathepsin L1. recombinant F. hepatica cathepsin L1, Z-Leu-Arg-MCA fluorescence. AID 1906. 300,000 compounds, 0.49% hits. inhibition, % at 5.96 µM;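 active means inhibition above the mean of all tested compounds plus 3 SD, set per screening campaign, cut at about 17% in these data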;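 further: 0% = plate median of test compound wells and 100% = 1 µM Z-Phe-Ala-diazomethylketone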
# Apaf-1 inh = human Apaf-1 inhibition; O14727; reconstituted apoptosome caspase-3 activity, DEVD-Rh110 fluorescence; inhibition, % at 20 µM; 330,000 compounds, 0.71% hits; AID 489030; active means inhibition of at least 40% at 20 µM;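 further: plate controls were DMSO wells for no effect and DEVD-CHO caspase inhibitor wells for full effect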
#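 System: Apoptosome proteins | Medium: Hepes pH 7.5 with detergent and BSA | Also added: Cytochrome c trigger plus (Z-DEVD)2-Rh110 caspase-3 substrate | Incubation: 30 min compound preincubation, 50 min activation, room temperature | Detection: Rhodamine 110 fluorescence at Ex 480/Em 540 nm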
# TDP2 inh = blocks human TDP2 phosphodiesterase activity. inhibition, % at 12.8 µM. recombinant TDP2, T5PNP hydrolysis, p-nitrophenol absorbance 415 nm. 370,000 compounds, 0.34% hits;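 active means inhibition above the mean of all tested compounds plus 3 SD, set per campaign, cut at about 25% in these data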;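 further: 0% = DMSO with enzyme and 100% = buffer with substrate but no TDP2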
# Target sequence (O95551 whole entry, looked up): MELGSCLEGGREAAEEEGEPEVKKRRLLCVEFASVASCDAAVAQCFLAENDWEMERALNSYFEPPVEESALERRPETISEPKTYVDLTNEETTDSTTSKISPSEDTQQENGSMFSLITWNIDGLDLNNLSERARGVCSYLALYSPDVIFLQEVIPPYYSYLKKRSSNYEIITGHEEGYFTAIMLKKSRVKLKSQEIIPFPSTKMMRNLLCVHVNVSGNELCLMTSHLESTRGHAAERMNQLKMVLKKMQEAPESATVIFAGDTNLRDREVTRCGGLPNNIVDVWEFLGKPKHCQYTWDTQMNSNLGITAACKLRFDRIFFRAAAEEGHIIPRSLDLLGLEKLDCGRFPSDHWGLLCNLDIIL
#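 System – recombinant human TDP2 · Quantity – TDP2 enzyme at 120 nM final · Doses – single concentration, 12.8 µM nominal, with 1% DMSO · Incubation – 2 h at 37 °C · Measured by – epi absorbance of p-nitrophenol freed from T5PNP by hydrolysis · Read-out – % inhibition relative to enzyme-containing and enzyme-free wells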
# PAD4 FP inh = PAD4 (human) enzyme inhibition | Q9UM07 | inhibition, % at 6.36 µM | 330,000 compounds, 0.41% hits | AID 485272 | recombinant PAD4, RCA probe fluorescence polarization;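 active means percent inhibition above a cutoff equal to the mean of all tested compounds plus 3 SD, cut at about 15% in these data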;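 further: 0% = PAD4 with RCA probe and DMSO and 100% = probe without PAD4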
# GSTO1 counter = blocks human GSTO1 in RBBP9 counter-screen | AID 1974 | inhibition, % at 5.96 µM | recombinant GSTO1, activity-based probe fluorescence polarization | 300,000 compounds, 1.1% hits | P78417;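 active means inhibition above the campaign mean inhibition plus 3 SD, cut at about 35% in these data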;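 further: 0% = GSTO1-1 with DMSO and 100% = wells lacking GSTO1-1 enzyme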
# Target sequence (P78417 whole entry, looked up): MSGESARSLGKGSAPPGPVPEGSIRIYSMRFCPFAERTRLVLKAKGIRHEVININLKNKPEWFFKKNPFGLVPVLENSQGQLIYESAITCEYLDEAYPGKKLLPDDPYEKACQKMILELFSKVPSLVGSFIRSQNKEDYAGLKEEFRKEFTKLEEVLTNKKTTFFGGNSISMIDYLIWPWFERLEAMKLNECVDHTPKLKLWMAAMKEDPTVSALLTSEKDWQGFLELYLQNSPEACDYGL
# GSTO1 confirm = confirmation of human GSTO1 inhibitors. 2,400 compounds, 54% hits. shares compounds with GSTO1 counter. recombinant GSTO1, probe fluorescence polarization. inhibition, % at 5.96 µM;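 active means inhibition above the primary screen's cutoff, its mean inhibition plus 3 SD, cut at about 35% in these data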;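 further: loss of polarization as inhibitors block binding of rhodamine sulfonate ester activity probe; 0% = GSTO1 with DMSO and 100% = wells lacking GSTO1 enzyme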
# GSTO1 ABPP inh = blocks recombinant human glutathione S-transferase omega 1; shares compounds with GSTO1 counter; recombinant GSTO1, gel ABPP SE-Rh probe fluorescence; inhibition, % at 1 µM; 130 compounds, 30% hits; AID 463110;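 active means inhibition of the enzyme GSTO1 above about 75%, limit read from the data; inactive means inhibition below that limit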
# * marks the source's active call; other numbers are inactive results; x = no result shown.
SMILES,Fh CTSL1 inh,Apaf-1 inh,TDP2 inh,PAD4 FP inh,GSTO1 counter,GSTO1 confirm,others
Cc1c(C(C)(C)C)s/c(=N/S(=O)(=O)c2ccccc2)n1C,1.2,1.6,-0.5,1.1,-0.3,x,
O=C(Nc1nc(Cc2ccccc2)c(Cc2ccccc2)n1Cc1ccccc1)c1ccccc1,x,x,10.1,x,x,x,
CN(C(=O)[C@@H]1CC=C[C@@H]2CCN(C3CCCCC3)C(=O)[C@@H]21)c1ccccc1,x,x,4.0,x,x,x,
O=C(Cn1nnc(-c2ccncc2)n1)Nc1ccc(Oc2ccccc2)cc1,x,x,3.4,x,x,x,
Cc1ccc2nc(N3CCC(C(=O)O)CC3)nc(-c3ccccc3)c2c1,-1.2,-1.4,-2.8,-2.9,54.1*,57.7*,
O=C(O)c1cccc(NC2=C(Cl)C(=O)c3ccccc3C2=O)c1,x,x,0.3,x,x,x,
CCN(CC(=O)Nc1c(F)cccc1F)C(=O)C1CCN(C(=O)c2ccc(F)cc2)CC1,0.8,6.4,-8.6,8.3,2.5,x,
COCCNC(=O)NC1(C(F)(F)F)Oc2ccc(Cl)cc2O1 (stereo not given),-1.8,8.5,1.8,2.0,37.6*,4.8,
CN1C(=O)/C(=C/c2ccc(-c3ccccc3[N+](=O)[O-])o2)SC1=Nc1ccc(Cl)c(C(=O)O)c1,-7.8,x,6.5,11.5,72.4*,79.4*,
CC1CCN(CCCNC(=O)c2ccc(CS(=O)(=O)Cc3ccccc3F)o2)CC1,x,x,3.2,x,x,x,
Clc1c2c(nc3ccccc13)CCC2,5.4,-0.6,18.5,3.5,71.0*,5.8,
Cc1ccc(C=Nn2c(-c3n[nH]c4c3CCC4)n[nH]c2=S)s1,x,x,-11.2,x,x,x,
Cc1occc1C(=O)NNC(=S)NCc1ccccc1,17.1*,8.6,1.4,3.2,3.6,x,
Nc1c(C(=O)NCc2ccco2)c2nc3ccccc3nc2n1CCc1ccc(F)cc1,3.8,77.6*,0.9,37.1*,75.3*,57.9*,
CO[C@H]1C=CO[C@@]2(C)Oc3c(C)c(O)c4c(O)c(c(C=NN5CCN(C)CC5)c(O)c4c3C2=O)NC(=O)C(C)=CC=C[C@H](C)[C@H](O)[C@@H](C)[C@@H](O)[C@@H](C)[C@H](OC(C)=O)[C@@H]1C,11.8,24.9,-3.6,-4.8,76.9*,69.9*,
COC(=O)c1ccccc1NCc1cc(=O)oc2cc(O)c(O)cc12,6.5,11.5,0.5,9.2,43.2*,10.1,
CCN1CCN(Cc2ccc(NC(=O)c3cc(NC(=O)c4cc(C)on4)cc(OC)c3)cc2C(F)(F)F)CC1,-0.5,33.1,1.0,-3.0,-6.1,x,
CCCC[n+]1ccn(C2=C([O-])c3ccccc3C(=O)/C2=N\S(=O)(=O)c2ccccc2)c1,9.2,59.0*,-1.1,-1.1,67.9*,65.8*,
COC(=O)C[C@@H]1CC[C@H]2[C@H](COc3ccc(NC(=O)Nc4ccc(Cl)cc4)cc3C(=O)N2C)O1,x,x,-10.4,x,x,x,
CO[C@H]1/C=C/O[C@@]2(C)Oc3c(C)c(O)c4c(O)c(c(C=NN5CCN(C)CC5)c(O)c4c3C2=O)NC(=O)/C(C)=C\C=C\[C@H](C)[C@H](O)[C@@H](C)[C@@H](O)[C@@H](C)[C@H](OC(C)=O)[C@@H]1C,-0.4,-0.4,-5.2,-0.9,62.3*,54.7*,
COc1ccc(CN(CCN2CCOCC2)C(=O)c2ccc(F)cc2Cl)cc1OC,x,x,0.1,x,x,x,
CCOC(=O)N1CCN(C(=O)CCl)CC1,7.8,-7.0,-3.5,2.7,77.2*,91.9*,
COc1cc(O)c(C(CC(=O)N2CC(C)OC(C)C2)c2ccc3c(c2)OCO3)c(OC)c1 (stereo not given),x,x,3.9,x,x,x,
O=C(NCCN1CCOCC1)NC1(C(F)(F)F)Oc2ccccc2O1,3.6,-0.8,0.6,-1.5,57.3*,4.7,
N#CC1(c2nc3ccccc3[nH]2)CC1c1ccc2c(c1)OCO2 (stereo not given),1.3,7.7,6.5,-2.9,46.0*,32.6,
SMILES,Fh CTSL1 inh,Apaf-1 inh,TDP2 inh,PAD4 FP inh,GSTO1 counter,GSTO1 confirm,others
NC(=S)N/N=C/c1coc2ccc(O)cc2c1=O,1.8,3.0,-1.4,3.0,66.6*,12.4,
CC1(C)CC(=O)N(CC(=O)N2CCN(c3cccc(Cl)c3Cl)CC2)c2ccccc2S1(=O)=O,x,x,5.0,x,x,x,
CN(C)c1ccc(NC(=O)C2C3C=CC(C3)C2C(=O)O)cc1 (stereo not given),x,29.0,45.4*,x,x,x,
CC(O)C(NS(=O)(=O)c1ccc(Cl)cc1)C(=O)OCC(=O)c1ccc2c(c1)NC(=O)CO2 (stereo not given),x,x,9.6,x,x,x,
CCCCN1CC(COCc2ccccc2)Oc2cccc(N3CCCCC3)c2S1(=O)=O (stereo not given),x,x,-5.9,x,x,x,
Cc1cc(C)c[n+](C2=C([O-])c3ccccc3C(=O)/C2=N\S(=O)(=O)c2cccs2)c1,12.8,19.7,0.1,-15.6,80.8*,87.5*,
Cc1ccc(S(=O)(=O)N2CCCC2C(=O)N2CCN(c3ccccc3)CC2)cc1C (stereo not given),x,x,7.7,x,x,x,
CCCCNC(=O)c1ccc2nc(-c3ccco3)c(-c3ccco3)nc2c1,9.9,27.9,-2.5,-7.2,70.4*,24.2,
O=C1/C(=N\S(=O)(=O)c2cccs2)C([n+]2cccc(Cc3ccccc3)c2)=C([O-])c2ccccc21,10.5,34.2,x,5.4,87.0*,83.1*,
CC1OC(Nc2ccc(N=Nc3ccccc3)cc2)C(O)C(O)C1O (stereo not given),6.0,7.1,-5.6,-3.8,-5.3,x,
COC(=O)C1CN(C2CC2)CCS(=O)(=O)N1Cc1cn(Cc2ccccc2)nn1 (stereo not given),x,x,3.4,x,x,x,
Cc1ccc(C2NC(=O)c3n[nH]c(C)c32)cc1 (stereo not given),x,x,-6.0,x,x,x,
COCCN1C(=O)Cc2c1nc(N)c1c(N)nc(N3CCN(c4ccc(F)cc4)CC3)c(C#N)c21,0.7,10.3,13.5,-5.5,11.0,x,
Cn1c(=O)[nH]c(=O)c2c1nc(N/N=C/C(Br)=C/c1ccccc1)n2CCO,8.8,13.0,-30.0,-0.9,35.1*,x,
COC(=O)[C@]12C[C@H](CC(=O)N3CCN(C(=O)C4CC4)CC3)C(=O)N(Cc3ccc(Cl)cc3Cl)C1=C[C@H](C1CCCC1)O[C@@H]2C,x,x,-5.8,x,x,x,
CN1CCC(NC(=O)c2cccc(Oc3ccccc3)c2)CC1,11.5,-2.5,-7.8,-1.5,63.5*,5.9,
O=C(O)c1cccc(N/N=C(\N=Nc2ccccc2)c2ccccc2)c1,-1.1,-6.0,-2.7,0.9,21.1,x,
CN1CCN(S(=O)(=O)c2ccc(Sc3nnnn3-c3ccccc3)c([N+](=O)[O-])c2)CC1,0.1,10.0,5.1,1.8,6.2,x,
COc1ccc(C(OCC2CO2)c2ccc(OC)cc2)cc1 (stereo not given),-1.6,-12.7,x,1.5,82.1*,91.8*,GSTO1 ABPP inh=66.0
CC(C)CC(NC(=O)c1ccc(Cl)cc1)C(=O)OCC(=O)c1ccc2c(c1)NC(=O)CO2 (stereo not given),24.6*,5.3,8.7,4.3,5.3,x,
CCc1ccc(Nc2n[n+](-c3ccccc3)c(-c3c(Cl)cccc3Cl)s2)cc1,3.2,43.6*,-1.4,3.2,11.8,x,
C[C@H]1[C@H](N(C)C)CC[C@@]23CCCN2C(=O)CCC[C@@H]13,x,x,6.8,x,x,x,
O=S(=O)(c1ccccc1)N(CC1CO1)c1ccccc1 (stereo not given),6.9,-0.3,16.7,0.0,70.8*,82.8*,GSTO1 ABPP inh=63.0

# Bioassay records deposited in PubChem by several laboratories.
